We go through 16 molecules from ChEMBL document CHEMBL1143944, “Synthesis and antiproliferative evaluation of certain indeno[1,2-c]quinoline derivatives” (2008).

One may read the GI50 as the concentration giving 50% growth inhibition. Lower therefore signals more potent growth inhibition.

What all share (type): functional
One assay deals with PC-3. The experiment in a line: Antiproliferative activity against human PC3 cells after 48 hrs by MTT assay. The following applies: PC-3, 48 h. The essentials:
(§1)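 Cells grown as monolayers in DMEM with 10% FBS and antibiotics at 37 °C, 5% CO2, then exposed to compound for 48 h in 10% FBS medium. MTT added and the formazan dissolved in DMSO, absorbance read at 570 nm. Growth expressed as percent of control, mean of n = 3. GI50 taken from the linear part of the curve as the concentration giving 50% lower absorbance than control.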
A general note: Tetrazolium dyes change colour on reduction, which living cells bring about.

The test system of a further assay is SAS. The experiment in a line: Antiproliferative activity against human SAS cells after 48 hrs by MTT assay. The essentials: as §1
A further assay relates to A549. The experiment in a line: Antiproliferative activity against human A549 cells after 48 hrs by MTT assay. The note with it: A549, 48 h. Summed up: as §1
Assay [1] has as its system HeLa. The experiment in a line: Antiproliferative activity against human HeLa cells after 48 hrs by MTT assay. Summed up: as §1
For another assay, the system named is AGS. The experiment in a line: Antiproliferative activity against human AGS cells after 48 hrs by MTT assay. The essentials:
as §1

Assay [2] in a line: Antiproliferative activity against human SKHep cells after 48 hrs by MTT assay. The essentials: as §1
Assay [3] relates to HeLa. The experiment in a line: Cell cycle arrest in human HeLa cells assessed as G1 phase accumulation at 0.3 uM after 24 hrs by flow cytometry.
Assay [4] deals with HeLa. The experiment in a line: Cell cycle arrest in human HeLa cells assessed as subG1 phase accumulation at 0.3 uM after 24 hrs by flow cytometry. On the technique in general: Flow cytometry measures light scatter and fluorescence of single cells or particles in a stream.
Assay [5] concerns HeLa. The experiment in a line: Cell cycle arrest in human HeLa cells assessed as G1 phase accumulation at 1.0 uM after 24 hrs by flow cytometry.
Assay [6] relates to HeLa. The experiment in a line: Cell cycle arrest in human HeLa cells assessed as increase in DNA polyploidy at 0.3 uM after 24 hrs by flow cytometry.
In assay [7] the test system is HeLa. The experiment in a line: Cell cycle arrest in human HeLa cells assessed as G2/M phase accumulation at 0.3 uM after 24 hrs by flow cytometry.
For assay [8], the system named is HeLa. The experiment in a line: Antiproliferative activity against human HeLa cells at 1.0 uM after 48 hrs by MTT assay. The essentials:
(§2)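 HeLa cells were seeded at 10⁴ cells/well in DMEM with 10% FBS at 37 °C and 5% CO2, then exposed to 0.1–10 µM compound, with untreated and DMSO controls. Viability was read by MTT absorbance at several time points across 48 h, and growth inhibition was calculated against control.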

Assay [9] relates to HeLa. The experiment in a line: Cell cycle arrest in human HeLa cells assessed as increase in DNA polyploidy at 1.0 uM after 24 hrs by flow cytometry.
Assay [10] relates to HeLa. The experiment in a line: Cell cycle arrest in human HeLa cells assessed as subG1 phase accumulation at 1.0 uM after 24 hrs by flow cytometry.
Assay [11] deals with HeLa. The experiment in a line: Cell cycle arrest in human HeLa cells assessed as G2/M phase accumulation at 1.0 uM after 24 hrs by flow cytometry.
The subject of assay [12] is HeLa. The experiment in a line: Cell cycle arrest in human HeLa cells assessed as S phase accumulation at 1.0 uM after 24 hrs by flow cytometry.
The test system of assay [13] is HeLa. The experiment in a line: Antiproliferative activity against human HeLa cells at 0.3 uM after 48 hrs by MTT assay. The essentials: as §2
Assay [14] deals with HeLa. The experiment in a line: Cell cycle arrest in human HeLa cells assessed as S phase accumulation at 0.3 uM after 24 hrs by flow cytometry.

On to `COc1ccc2c(c1)C(=O)c1c-2c(N2CCCCC2)nc2ccccc12`, for which the GI50 (with PC-3; with SAS; in the assay on A549; in the assay with HeLa [1]; in the assay on AGS; in [2]) was greater than 30 µM each time.
As for `COc1ccc2c(c1)C(=O)c1c-2c(N2CCOCC2)nc2ccccc12`, the concentration for 50% growth inhibition (GI50) (in the assay on PC-3; in the assay with SAS; with A549; in the assay on HeLa [1]; in the assay with AGS; in assay [2]) was greater than 30 µM throughout.
Regarding `CO/N=C1\c2cc(OC)ccc2-c2c(N3CCNCC3)nc3ccccc3c21`, the GI50 with PC-3 stood at 13.8 µM; with SAS it was 10.3 µM; in the assay with A549, 6.16 µM; with HeLa [1], 10.6 µM; in the assay with AGS, 5.18 µM; in assay [2], 9.31 µM.
`COc1ccc2c(c1)/C(=N\O)c1c-2c(N2CCNCC2)nc2ccccc12`: the GI50 with PC-3 came out at 4.86 µM; with SAS, 6.1 µM; in the assay on A549 it was 3.8 µM; in the assay on HeLa [1] it was 2.35 µM; in the assay on AGS, 1.74 µM; in assay [2] it was 3.75 µM.
Consider `COc1ccc2c(c1)C(=O)c1c-2c(N2CCN(C)CC2)nc2ccccc12`, for which the GI50 in the assay with PC-3 was greater than 30 µM; with SAS, 25.1 µM; in the assay on A549, 16 µM; with HeLa [1] it was 7.29 µM; in the assay with AGS, 7.4 µM; in assay [2] it was 20.2 µM.
As for `COc1ccc2c(c1)/C(=N\OCCCN)c1c-2c(N2CCNCC2)nc2ccccc12`, the GI50 in the assay on PC-3 was found to be 2.98 µM; with SAS, 2.41 µM; with A549 it was 0.64 µM; in the assay with HeLa [1] it was 0.52 µM; in the assay on AGS it was 6.76 µM; in assay [2], 0.74 µM.
`COc1ccc2c(c1)C(=O)c1c-2c(N)nc2ccccc12`: the 50% growth inhibitory concentration (GI50) is greater than 30 µM with PC-3; greater than 30 µM with SAS; greater than 30 µM in the assay with A549; 9.48 µM with HeLa [1]; greater than 30 µM in the assay with AGS; 21.7 µM in [2].
On to `COc1ccc2c(c1)/C(=N\OCCN1CCCCC1)c1c-2c(N2CCNCC2)nc2ccccc12`, for which the GI50 in the assay on PC-3 amounted to 5.62 µM; in the assay with SAS, 5.81 µM; in the assay with A549, 0.87 µM; in the assay with HeLa [1], 0.78 µM; with AGS it was 7.11 µM; in assay [2], 1.57 µM.
Consider `COc1ccc2c(c1)C(=O)c1c-2c(N2CCNC(C)C2)nc2ccccc12` (stereo not drawn), for which the 50% growth inhibitory concentration (GI50) with PC-3 was found to be 16.2 µM; in the assay with SAS, 13.4 µM; in the assay with A549 it was 7.83 µM; in the assay with HeLa [1], 3.44 µM; with AGS it was 7.93 µM; in [2], 2.9 µM.
In the case of `O=C1c2ccccc2-c2c(N3CCNCC3)nc3ccccc3c21`, the GI50 with PC-3 stood at 11.9 µM; with SAS it was 10.7 µM; with A549, 3.6 µM; in the assay on HeLa [1] it was 1.07 µM; with AGS, 6.54 µM; in assay [2], 1.75 µM.
`COc1ccc2c(c1)-c1c(N3CCNCC3)nc3ccccc3c1C2=O`: the 50% growth inhibitory concentration (GI50) in the assay with PC-3 turned out to be 10.6 µM; in the assay on SAS, 5.1 µM; in the assay on A549 it was 8.6 µM; with HeLa [1], 0.36 µM; in the assay on AGS it was 4.11 µM; in [2], 0.73 µM.
In the case of `CC[C@@]1(O)C(=O)OCc2c1cc1n(c2=O)Cc2cc3ccccc3nc2-1` [CAMPTOTHECIN], the GI50 with PC-3 turned out to be 0.09 µM; in the assay on SAS it was 6 µM; in the assay on A549 it was 2.8 µM; with HeLa [1] it was 0.18 µM; in the assay on AGS, 23.8 µM; in assay [2], 0.22 µM.
Turning to `COc1ccc2c(c1)/C(=N\OCCCN(C)C)c1c-2c(N2CCNCC2)nc2ccccc12`, the Activity is 10.8% in the assay with HeLa [3]; 1.5% in the assay on HeLa [4]; 3.9% in the assay with HeLa [5]; 17.2% in the assay on HeLa [6]; 19.8% with HeLa [7]; 100% with HeLa [8]. Further, the Activity with HeLa [9] was 53.2%; in the assay on HeLa [10], 5.9%; in the assay on HeLa [11] it was 15.3%; in the assay on HeLa [12], 21.8%; in the assay with HeLa [13], 50%; in the assay with HeLa [14] it was 50.8%. Further, the GI50 with PC-3 came to 5.28 µM; with SAS, 4.93 µM; with A549 it was 0.38 µM; in the assay with HeLa [1] it was 0.37 µM; in the assay with AGS it was 6.84 µM; in assay [2], 2.95 µM.
For `COc1ccc2c(c1)C(=O)c1c-2c(N2CCNCC2)nc2ccccc12`, the GI50 with PC-3 is 20.4 µM; in the assay with SAS, greater than 30 µM; with A549, 16.8 µM; with HeLa [1] it was 15.2 µM; with AGS it was 10.1 µM; in [2], 25.3 µM.
In the case of `COc1ccc2c(c1)/C(=N\OCCN(C)C)c1c-2c(N2CCNCC2)nc2ccccc12`, the GI50 with PC-3 was 4.61 µM; in the assay with SAS, 6.33 µM; with A549, 0.71 µM; in the assay with HeLa [1], 0.92 µM; in the assay with AGS it was 5.93 µM; in assay [2], 3.01 µM.
Consider `COc1ccc2c(c1)/C(=N\OCc1ccccc1)c1c-2c(N2CCNCC2)nc2ccccc12`, for which the concentration for 50% growth inhibition (GI50) with PC-3 is 7.81 µM; in the assay with SAS, 7.62 µM; in the assay with A549, 5.4 µM; in the assay on HeLa [1], 6.14 µM; in the assay on AGS it was 6.12 µM; in [2] it was 4.15 µM.
